The first data set deals with Schistosoma mansoni. In words: Antiparasitic activity against schistosomula stage of Schistosoma mansoni assessed as parasite viability at 10 uM after 48 hrs by Alamar Blue assay relative to control. Format: functional.
Conditions: not given
An outline of the steps:
(§1)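 Mechanically transformed S. mansoni schistosomula, 100 per well, in Medium 199 with 10% FCS, penicillin, streptomycin and rifampicin, held 3 h at 37°C/5% CO2 before use. […] Resazurin added at 48 h; fluorescence (ex 530/em 590 nm) read 24 h later, corrected for drug-medium background. Ethanol-killed larvae as dead control. Triplicate wells, two biological replicates.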
A general note: Alamar Blue is a resazurin reagent that responds to reducing activity.
Chain of Histone deacetylase 1 (Q13547 whole entry): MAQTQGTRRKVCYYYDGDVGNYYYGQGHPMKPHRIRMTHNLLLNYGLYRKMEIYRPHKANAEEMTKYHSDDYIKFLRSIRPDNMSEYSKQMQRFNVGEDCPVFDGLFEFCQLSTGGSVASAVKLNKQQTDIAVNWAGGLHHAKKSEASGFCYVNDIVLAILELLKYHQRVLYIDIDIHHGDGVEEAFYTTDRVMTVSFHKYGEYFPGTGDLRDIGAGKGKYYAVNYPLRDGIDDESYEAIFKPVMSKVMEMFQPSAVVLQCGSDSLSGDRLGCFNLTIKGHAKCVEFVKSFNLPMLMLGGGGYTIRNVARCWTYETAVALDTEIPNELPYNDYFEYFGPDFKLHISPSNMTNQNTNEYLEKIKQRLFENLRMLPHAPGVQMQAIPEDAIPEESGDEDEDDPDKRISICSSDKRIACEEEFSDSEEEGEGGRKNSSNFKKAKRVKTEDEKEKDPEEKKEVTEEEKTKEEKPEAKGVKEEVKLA
As for `O=C(NO)c1ccc(C(F)(F)F)c(NC(=O)c2ccccc2)c1`, the Activity is given as 99.9%.
As to `CC(C)Oc1ccc(C(=O)NO)cc1NC(=O)c1ccccc1`, the Activity is 75%.
Turning to `COc1ccc(C(=O)NO)cc1S(=O)(=O)Nc1ccc(C)cc1`, the Activity is on record as 77.7%.
With `O=C(NO)c1ccc(Cl)c(NC(=O)c2ccc(Cl)cc2)c1`, the Activity came to 71.8%.
Consider `Cc1ccc(C(=O)NO)cc1NC(=O)c1ccccc1`, for which the Activity turned out to be 82.9%.
`O=C(NO)c1ccc(Cl)c(NC(=O)c2cccc(OCc3ccccc3)c2)c1`: the Activity is given as 73.8%.
As to `COc1ccc(C(=O)Nc2cc(C(=O)NO)ccc2Cl)cc1`, the Activity is 63.2%.
Consider `Cc1ccc(C(=O)NO)cc1NC(=O)c1ccc2ccccc2n1`, for which the Activity was 74.9%.

A further data set concerns Schistosoma mansoni. Description: Antiparasitic activity against schistosomula stage of Schistosoma mansoni assessed as parasite viability at 20 uM after 48 hrs by Alamar Blue assay relative to control. Format: functional.
Conditions: not given
The method, boiled down:
as §1
Turning to `O=C(NO)c1ccc(C(F)(F)F)c(NC(=O)c2ccccc2)c1`, the Activity came out at 77.4%.
As for `CC(C)Oc1ccc(C(=O)NO)cc1NC(=O)c1ccccc1`, the Activity stood at 68.7%.
With `COc1ccc(C(=O)NO)cc1S(=O)(=O)Nc1ccc(C)cc1`, the Activity is 73.8%.
For the molecule `O=C(NO)c1ccc(Cl)c(NC(=O)c2ccc(Cl)cc2)c1`, the Activity worked out at 49.3%.
Turning to `Cc1ccc(C(=O)NO)cc1NC(=O)c1ccccc1`, the Activity is 72.4%.
For the molecule `O=C(NO)c1ccc(Cl)c(NC(=O)c2cccc(OCc3ccccc3)c2)c1`, the Activity was determined as 68.6%.
On to `COc1ccc(C(=O)Nc2cc(C(=O)NO)ccc2Cl)cc1`, for which the Activity amounted to 60.7%.
With `Cc1ccc(C(=O)NO)cc1NC(=O)c1ccc2ccccc2n1`, the Activity turned out to be 59.4%.

System in the next data set: not listed separately
In words: Cytotoxicity against HEK293 cells assessed as cell viability at 50 uM after 24 hrs by Alamar Blue assay relative to control. As to conditions: human, read-out: Activity. Format: cell-based. The method, boiled down: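 AlamarBlue added after 24 h, incubated a further 21 h; resorufin fluorescence ex 560/em 590 nm. Triplicates; viability relative to untreated cells; daunorubicin positive control.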
In the case of `O=C(NO)c1ccc(C(F)(F)F)c(NC(=O)c2ccccc2)c1`, the viability at 24 h, 50 µM was found to be 96%.
On to `CC(C)Oc1ccc(C(=O)NO)cc1NC(=O)c1ccccc1`, for which the viability at 24 h, 50 µM amounted to 129%.
`COc1ccc(C(=O)NO)cc1S(=O)(=O)Nc1ccc(C)cc1`: the viability at 24 h, 50 µM turned out to be 80.2%.
Same read-out and setting: the figure for `O=C(NO)c1ccc(Cl)c(NC(=O)c2ccc(Cl)cc2)c1` is 81.6%; for `Cc1ccc(C(=O)NO)cc1NC(=O)c1ccccc1` it is 71.2%.
Turning to `O=C(NO)c1ccc(Cl)c(NC(=O)c2cccc(OCc3ccccc3)c2)c1`, the viability at 24 h, 50 µM came to 74.4%.
As for `COc1ccc(C(=O)Nc2cc(C(=O)NO)ccc2Cl)cc1`, the viability at 24 h, 50 µM amounted to 62.5%.

The target of another data set is T1, Histone deacetylase 8 (Schistosoma mansoni, UniProt A5H660).
T1 sequence (A5H660 whole entry): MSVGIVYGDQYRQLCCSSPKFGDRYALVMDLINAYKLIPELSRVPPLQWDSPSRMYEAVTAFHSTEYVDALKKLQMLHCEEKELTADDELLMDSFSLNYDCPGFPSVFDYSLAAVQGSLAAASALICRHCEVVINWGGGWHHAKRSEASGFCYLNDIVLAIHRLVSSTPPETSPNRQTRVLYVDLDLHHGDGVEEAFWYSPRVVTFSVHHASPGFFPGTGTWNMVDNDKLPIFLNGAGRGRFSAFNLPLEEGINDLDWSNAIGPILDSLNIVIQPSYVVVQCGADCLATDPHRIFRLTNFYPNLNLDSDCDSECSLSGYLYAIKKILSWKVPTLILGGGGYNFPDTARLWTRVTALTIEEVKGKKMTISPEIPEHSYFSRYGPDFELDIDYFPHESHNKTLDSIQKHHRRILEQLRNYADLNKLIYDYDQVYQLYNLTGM
Description: Inhibition of recombinant Schistosoma mansoni HDAC8 expressed in Escherichia coli using Fluor de Lys as substrate preincubated for 90 mins followed by BML-KI176 addition measured after 45 mins by fluorescence assay. The conditions noted are these: read-out: IC50. The method, boiled down:
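smHDAC8 produced in E. coli. Fluor de Lys kit: compound, Fluor de Lys-HDAC8 substrate (50 µM) and enzyme incubated 90 min at 37°C, then Developer II for 45 min at 30°C. Reaction stopped with trichostatin A (2 µM). Fluorescence read at ex 390/em 460 nm. IC50 given as mean ± S.E.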
In the case of `O=C(NO)c1ccc(C(F)(F)F)c(NC(=O)c2ccccc2)c1`, the IC50 was 140 nM.
`CC(C)Oc1ccc(C(=O)NO)cc1NC(=O)c1ccccc1`: the half-inhibitory concentration (IC50) came to 220 nM.
Take `COc1ccc(C(=O)NO)cc1S(=O)(=O)Nc1ccc(C)cc1`: the IC50 turned out to be 485 nM.
Consider `O=C(NO)c1ccc(Cl)c(NC(=O)c2ccc(Cl)cc2)c1`, for which the IC50 came to 235 nM.
As for `Cc1ccc(C(=O)NO)cc1NC(=O)c1ccccc1`, the IC50 is 116 nM.
Turning to `O=C(NO)c1ccc(Cl)c(NC(=O)c2cccc(OCc3ccccc3)c2)c1`, the IC50 is 378 nM.
Consider `COc1ccc(C(=O)Nc2cc(C(=O)NO)ccc2Cl)cc1`, for which the IC50 amounted to 147 nM.
Regarding `Cc1ccc(C(=O)NO)cc1NC(=O)c1ccc2ccccc2n1`, the IC50 turned out to be 96.1 nM.

For another data set, the target named is T2, Histone deacetylase 8 (Homo sapiens, UniProt Q9BY41).
T2 sequence (Q9BY41 whole entry): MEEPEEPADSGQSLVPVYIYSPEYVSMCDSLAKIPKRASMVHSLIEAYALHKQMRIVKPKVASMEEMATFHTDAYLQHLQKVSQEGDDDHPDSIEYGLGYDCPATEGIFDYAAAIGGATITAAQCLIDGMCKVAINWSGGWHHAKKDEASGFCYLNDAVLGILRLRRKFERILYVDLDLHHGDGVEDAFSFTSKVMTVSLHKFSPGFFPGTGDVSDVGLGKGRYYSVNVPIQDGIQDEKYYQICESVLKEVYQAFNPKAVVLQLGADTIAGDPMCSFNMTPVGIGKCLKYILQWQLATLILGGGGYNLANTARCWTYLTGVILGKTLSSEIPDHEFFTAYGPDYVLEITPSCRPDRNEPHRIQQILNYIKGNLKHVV
In words: Inhibition of recombinant human HDAC8 using Fluor de Lys as substrate preincubated for 90 mins followed by BML-KI176 addition measured after 45 mins by fluorescence assay. The conditions noted are these: read-out: IC50.
Consider `O=C(NO)c1ccc(C(F)(F)F)c(NC(=O)c2ccccc2)c1`, for which the IC50 is 342 nM.
Same read-out and setting: next, `CC(C)Oc1ccc(C(=O)NO)cc1NC(=O)c1ccccc1`: 29 nM.
On to `COc1ccc(C(=O)NO)cc1S(=O)(=O)Nc1ccc(C)cc1`, for which the IC50 came to 19.8 nM.
Regarding `O=C(NO)c1ccc(Cl)c(NC(=O)c2ccc(Cl)cc2)c1`, the IC50 amounted to 292 nM.
Consider `Cc1ccc(C(=O)NO)cc1NC(=O)c1ccccc1`, for which the half-inhibitory concentration (IC50) is 204 nM.
Take `O=C(NO)c1ccc(Cl)c(NC(=O)c2cccc(OCc3ccccc3)c2)c1`: the half-maximal inhibitory concentration (IC50) was determined as 214 nM.
In the case of `COc1ccc(C(=O)Nc2cc(C(=O)NO)ccc2Cl)cc1`, the half-maximal inhibitory concentration (IC50) is 236 nM.
With `Cc1ccc(C(=O)NO)cc1NC(=O)c1ccc2ccccc2n1`, the IC50 worked out at 30.3 nM.

The next data set concerns the target Histone deacetylase 1 (Homo sapiens, UniProt Q13547). In words: Inhibition of recombinant human HDAC1 using Cbz-(Ac)Lys-AMC as substrate preincubated for 90 mins followed by trypsin addition measured after 20 mins by fluorescence assay. The conditions noted are these: read-out: IC50.
Turning to `O=C(NO)c1ccc(C(F)(F)F)c(NC(=O)c2ccccc2)c1`, the half-inhibitory concentration (IC50) stood at 2400 nM.
Turning to `CC(C)Oc1ccc(C(=O)NO)cc1NC(=O)c1ccccc1`, the IC50 is 3600 nM.
`COc1ccc(C(=O)NO)cc1S(=O)(=O)Nc1ccc(C)cc1`: the concentration for half-maximal inhibition (IC50) was 20000 nM.
Take `O=C(NO)c1ccc(Cl)c(NC(=O)c2ccc(Cl)cc2)c1`: the IC50 turned out to be 3800 nM.
Consider `Cc1ccc(C(=O)NO)cc1NC(=O)c1ccccc1`, for which the half-inhibitory concentration (IC50) turned out to be 8400 nM.
For `O=C(NO)c1ccc(Cl)c(NC(=O)c2cccc(OCc3ccccc3)c2)c1`, the IC50 turned out to be 9400 nM.
`COc1ccc(C(=O)Nc2cc(C(=O)NO)ccc2Cl)cc1`: the IC50 came to 4100 nM.
In the case of `Cc1ccc(C(=O)NO)cc1NC(=O)c1ccc2ccccc2n1`, the IC50 stood at 2700 nM.

The target of another data set is T3, Protein deacetylase HDAC6 (Homo sapiens, UniProt Q9UBN7).
T3 sequence (Q9UBN7 whole entry): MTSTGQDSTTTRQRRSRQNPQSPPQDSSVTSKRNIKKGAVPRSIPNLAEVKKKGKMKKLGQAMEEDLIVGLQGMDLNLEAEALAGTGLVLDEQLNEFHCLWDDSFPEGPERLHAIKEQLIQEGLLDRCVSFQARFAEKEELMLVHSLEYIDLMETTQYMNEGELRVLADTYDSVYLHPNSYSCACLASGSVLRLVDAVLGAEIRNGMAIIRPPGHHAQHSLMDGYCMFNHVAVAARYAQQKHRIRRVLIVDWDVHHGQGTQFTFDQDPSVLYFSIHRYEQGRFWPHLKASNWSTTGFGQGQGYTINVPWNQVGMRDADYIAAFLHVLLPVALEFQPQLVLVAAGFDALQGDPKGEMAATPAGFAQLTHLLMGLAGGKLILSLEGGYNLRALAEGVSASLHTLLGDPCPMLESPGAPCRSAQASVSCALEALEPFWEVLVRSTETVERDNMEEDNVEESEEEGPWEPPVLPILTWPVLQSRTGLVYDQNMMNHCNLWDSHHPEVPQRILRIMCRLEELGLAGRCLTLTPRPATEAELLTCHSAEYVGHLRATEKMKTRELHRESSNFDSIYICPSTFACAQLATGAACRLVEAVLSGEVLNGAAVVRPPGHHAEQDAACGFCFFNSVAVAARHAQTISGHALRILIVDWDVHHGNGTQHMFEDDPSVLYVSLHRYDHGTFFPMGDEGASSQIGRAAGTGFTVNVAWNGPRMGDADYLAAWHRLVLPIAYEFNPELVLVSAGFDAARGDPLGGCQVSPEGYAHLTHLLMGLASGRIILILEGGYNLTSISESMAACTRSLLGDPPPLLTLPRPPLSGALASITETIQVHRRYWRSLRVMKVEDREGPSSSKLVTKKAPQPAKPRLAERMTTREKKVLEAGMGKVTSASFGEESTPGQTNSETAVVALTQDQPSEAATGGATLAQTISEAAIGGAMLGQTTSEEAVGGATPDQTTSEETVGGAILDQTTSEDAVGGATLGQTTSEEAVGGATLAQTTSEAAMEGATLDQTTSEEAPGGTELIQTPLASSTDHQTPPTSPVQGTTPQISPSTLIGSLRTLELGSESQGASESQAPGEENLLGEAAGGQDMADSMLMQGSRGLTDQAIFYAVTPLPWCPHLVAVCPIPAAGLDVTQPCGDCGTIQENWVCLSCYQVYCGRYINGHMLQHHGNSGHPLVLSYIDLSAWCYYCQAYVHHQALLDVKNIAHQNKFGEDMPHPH
In words: Inhibition of recombinant human HDAC6 using Cbz-(Ac)Lys-AMC as substrate preincubated for 90 mins followed by trypsin addition measured after 20 mins by fluorescence assay. The conditions noted are these: read-out: IC50.
As for `O=C(NO)c1ccc(C(F)(F)F)c(NC(=O)c2ccccc2)c1`, the IC50 was 140 nM.
Same read-out and setting: the figure for `CC(C)Oc1ccc(C(=O)NO)cc1NC(=O)c1ccccc1` is 2600 nM; for `COc1ccc(C(=O)NO)cc1S(=O)(=O)Nc1ccc(C)cc1` it is 2400 nM.
Regarding `O=C(NO)c1ccc(Cl)c(NC(=O)c2ccc(Cl)cc2)c1`, the IC50 was 90 nM.
On to `Cc1ccc(C(=O)NO)cc1NC(=O)c1ccccc1`, for which the IC50 was determined as 900 nM.
Consider `O=C(NO)c1ccc(Cl)c(NC(=O)c2cccc(OCc3ccccc3)c2)c1`, for which the half-inhibitory concentration (IC50) turned out to be 1500 nM.
As for `COc1ccc(C(=O)Nc2cc(C(=O)NO)ccc2Cl)cc1`, the half-maximal inhibitory concentration (IC50) amounted to 130 nM.
Turning to `Cc1ccc(C(=O)NO)cc1NC(=O)c1ccc2ccccc2n1`, the half-inhibitory concentration (IC50) was determined as 90 nM.

The IC50 is the concentration at which inhibition is half-maximal.

For the origin of these results see ChEMBL document CHEMBL3797085, “Structure-Based Design and Synthesis of Novel Inhibitors Targeting HDAC8 from Schistosoma mansoni for the Treatment of Schistosomiasis” (J Med Chem, 2016).
